ChEMBL document CHEMBL1152304, “Alteration of the bis-tetrahydrofuran core stereochemistries in asimicin can affect the cytotoxicity” (J Med Chem, 2008)

What was measured:
L1210 [1] = experiment: Cytotoxicity against mouse L1210 cells at 0.3 ug by disk diffusion assay; assay type: functional
Method in brief: (§1)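 15 µL of sample dried overnight on 6.5 mm filter disk. Disk placed near edge of 60 mm dish of cells plated in soft agar, incubated 7-10 days. Zone of inhibition measured from disk edge to start of normal-sized colony formation, disk diameter taken as 200 units. Overly toxic samples diluted 1:4 or 1:10 and retested.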

HCT-116 [2] = experiment: Cytotoxicity against human HCT116 cells at 30 ug by disk diffusion assay; assay type: functional; method in brief: as §1
CCRF-CEM [3] = experiment: Cytotoxicity against human CEM cells at 30 ug by disk diffusion assay; assay type: functional; method in brief: as §1
[4] = Cytotoxicity against human CFU-GM cells at 3 ug by disk diffusion assay; assay type: functional; method in brief: as §1
MC-38 [5] = experiment: Cytotoxicity against mouse Colon 38 cells at 30 ug by disk diffusion assay; assay type: functional; method in brief: as §1
[6] = Inhibition of bovine heart mitochondrial complex1 activity; design: species or system Bos taurus
Method in brief: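 Bovine heart submitochondrial particles, 15 µg/mL, in 0.25 M sucrose, 1 mM MgCl2, 50 mM phosphate pH 7.5. Inhibitor added at various concentrations and equilibrated 5 min. Reaction started with 150 µM NADH and followed spectrophotometrically at 340 nm. IC50 derived.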

[7] = Cytotoxicity against human CFU-GM cells at 0.3 ug by disk diffusion assay; assay type: functional; method in brief: as §1
[8] = Cytotoxicity against human CFU-GM cells at 30 ug by disk diffusion assay; assay type: functional; method in brief: as §1
L1210 [9] = experiment: Cytotoxicity against mouse L1210 cells at 30 ug by disk diffusion assay; assay type: functional; method in brief: as §1
L1210 [10] = experiment: Cytotoxicity against mouse L1210 cells at 3 ug by disk diffusion assay; assay type: functional; method in brief: as §1
[11] = Cytotoxicity against human H125M cells at 30 ug by disk diffusion assay; assay type: functional; method in brief: as §1
MC-38 [12] = experiment: Cytotoxicity against mouse Colon 38 cells at 3 ug by disk diffusion assay; assay type: functional; method in brief: as §1
MC-38 [13] = experiment: Cytotoxicity against mouse Colon 38 cells at 0.3 ug by disk diffusion assay; assay type: functional; method in brief: as §1
[14] = Cytotoxicity against human CFU-GM cells at 3.75 ug by disk diffusion assay; assay type: functional; method in brief: as §1
HCT-116 [15] = experiment: Cytotoxicity against human HCT116 cells at 60 ug by disk diffusion assay; assay type: functional; method in brief: as §1
MC-38 [16] = experiment: Cytotoxicity against mouse Colon 38 cells at 15 ug by disk diffusion assay; assay type: functional; method in brief: as §1
[17] = Cytotoxicity against human CFU-GM cells at 15 ug by disk diffusion assay; assay type: functional; method in brief: as §1
MC-38 [18] = experiment: Cytotoxicity against mouse Colon 38 cells at 60 ug by disk diffusion assay; assay type: functional; method in brief: as §1
L1210 [19] = experiment: Cytotoxicity against mouse L1210 cells at 3.75 ug by disk diffusion assay; assay type: functional; method in brief: as §1
[20] = Cytotoxicity against human H125M cells at 60 ug by disk diffusion assay; assay type: functional; method in brief: as §1
MC-38 [21] = experiment: Cytotoxicity against mouse Colon 38 cells at 3.75 ug by disk diffusion assay; assay type: functional; method in brief: as §1
CCRF-CEM [22] = experiment: Cytotoxicity against human CEM cells at 60 ug by disk diffusion assay; assay type: functional; method in brief: as §1
L1210 [23] = experiment: Cytotoxicity against mouse L1210 cells at 60 ug by disk diffusion assay; assay type: functional; method in brief: as §1
HCT-116 [24] = experiment: Cytotoxicity against human HCT116 cells; assay type: functional, cell-based
[25] = Cytotoxicity against human CFU-GM cells at 60 ug by disk diffusion assay; assay type: functional; method in brief: as §1
L1210 [26] = experiment: Cytotoxicity against mouse L1210 cells at 15 ug by disk diffusion assay; assay type: functional; method in brief: as §1

## CCCCCCCCCC[C@@H](O)[C@@H]1CC[C@@H]([C@@H]2CC[C@H]([C@H](O)CCCCCCCCCC[C@@H](O)CC3=C[C@H](C)OC3=O)O2)O1
L1210 [1]
  inhibition zone (IZ): 50 Zone units
HCT-116 [2]
  inhibition zone (IZ): 600 Zone units
CCRF-CEM [3]
  inhibition zone (IZ): 200 Zone units
[4]
  inhibition zone (IZ): 550 Zone units
MC-38 [5]
  inhibition zone (IZ): 750 Zone units
[6]
  IC50: 3 nM
[7]
  inhibition zone (IZ): 500 Zone units
[8]
  inhibition zone (IZ): 650 Zone units
L1210 [9]
  inhibition zone (IZ): 250 Zone units
L1210 [10]
  inhibition zone (IZ): 150 Zone units
[11]
  inhibition zone (IZ): 600 Zone units
MC-38 [12]
  inhibition zone (IZ): 750 Zone units
MC-38 [13]
  inhibition zone (IZ): 500 Zone units

## CCCCCCCCCC[C@@H](O)[C@H]1CC[C@@H]([C@@H]2CC[C@@H]([C@H](O)CCCCCCCCCC[C@@H](O)CC3=C[C@H](C)OC3=O)O2)O1
L1210 [1]
  inhibition zone (IZ): 100 Zone units
HCT-116 [2]
  inhibition zone (IZ): 500 Zone units
CCRF-CEM [3]
  inhibition zone (IZ): 200 Zone units
[4]
  inhibition zone (IZ): 550 Zone units
MC-38 [5]
  inhibition zone (IZ): 850 Zone units
[6]
  IC50: 2 nM
[7]
  inhibition zone (IZ): 450 Zone units
[8]
  inhibition zone (IZ): 650 Zone units
L1210 [9]
  inhibition zone (IZ): 300 Zone units
L1210 [10]
  inhibition zone (IZ): 200 Zone units
[11]
  inhibition zone (IZ): 500 Zone units
MC-38 [12]
  inhibition zone (IZ): 700 Zone units
MC-38 [13]
  inhibition zone (IZ): 450 Zone units

## CCCCCCCCCC[C@@H](O)[C@H]1CC[C@@H]([C@@H]2CC[C@H]([C@@H](O)CCCCCCCCCC[C@@H](O)CC3=C[C@H](C)OC3=O)O2)O1
[14]
  inhibition zone (IZ): 100 Zone units
HCT-116 [15]
  inhibition zone (IZ): 550 Zone units
MC-38 [16]
  inhibition zone (IZ): 800 Zone units
[17]
  inhibition zone (IZ): 250 Zone units
[6]
  IC50: 2.5 nM
MC-38 [18]
  inhibition zone (IZ): 600 Zone units
L1210 [19]
  inhibition zone (IZ): 150 Zone units
[20]
  inhibition zone (IZ): 500 Zone units
MC-38 [21]
  inhibition zone (IZ): 650 Zone units
CCRF-CEM [22]
  inhibition zone (IZ): 150 Zone units
L1210 [23]
  inhibition zone (IZ): 200 Zone units
HCT-116 [24]
  IC50: 5.6 nM
[25]
  inhibition zone (IZ): 350 Zone units
L1210 [26]
  inhibition zone (IZ): 300 Zone units
